pPAFAH FP inh: inhibitors of human plasma PAF acetylhydrolase (pPAFAH); Q13093; recombinant pPAFAH, FP-rhodamine probe fluorescence polarization; inhibition, % at 3.39 µM; 330,000 tested, 1.5% active; AID 463082;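 active = inhibition above the mean inhibition across the screen plus 3 SD, cut at about 25% in these data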;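 note: inhibitors block binding of the rhodamine activity-based probe so polarization drops; 0% = enzyme with DMSO and 100% = wells lacking pPAFAH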
Apaf-1 inh: inhibitors of human Apaf-1 apoptosome; AID 489030; O14727; reconstituted apoptosome caspase-3 activity, DEVD-Rh110 fluorescence; 330,000 tested, 0.71% active; inhibition, % at 20 µM; active = inhibition of at least 40% at 20 µM;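 note: plate controls were DMSO wells for no effect and DEVD-CHO caspase inhibitor wells for full effect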
Target sequence (O14727 whole entry, looked up): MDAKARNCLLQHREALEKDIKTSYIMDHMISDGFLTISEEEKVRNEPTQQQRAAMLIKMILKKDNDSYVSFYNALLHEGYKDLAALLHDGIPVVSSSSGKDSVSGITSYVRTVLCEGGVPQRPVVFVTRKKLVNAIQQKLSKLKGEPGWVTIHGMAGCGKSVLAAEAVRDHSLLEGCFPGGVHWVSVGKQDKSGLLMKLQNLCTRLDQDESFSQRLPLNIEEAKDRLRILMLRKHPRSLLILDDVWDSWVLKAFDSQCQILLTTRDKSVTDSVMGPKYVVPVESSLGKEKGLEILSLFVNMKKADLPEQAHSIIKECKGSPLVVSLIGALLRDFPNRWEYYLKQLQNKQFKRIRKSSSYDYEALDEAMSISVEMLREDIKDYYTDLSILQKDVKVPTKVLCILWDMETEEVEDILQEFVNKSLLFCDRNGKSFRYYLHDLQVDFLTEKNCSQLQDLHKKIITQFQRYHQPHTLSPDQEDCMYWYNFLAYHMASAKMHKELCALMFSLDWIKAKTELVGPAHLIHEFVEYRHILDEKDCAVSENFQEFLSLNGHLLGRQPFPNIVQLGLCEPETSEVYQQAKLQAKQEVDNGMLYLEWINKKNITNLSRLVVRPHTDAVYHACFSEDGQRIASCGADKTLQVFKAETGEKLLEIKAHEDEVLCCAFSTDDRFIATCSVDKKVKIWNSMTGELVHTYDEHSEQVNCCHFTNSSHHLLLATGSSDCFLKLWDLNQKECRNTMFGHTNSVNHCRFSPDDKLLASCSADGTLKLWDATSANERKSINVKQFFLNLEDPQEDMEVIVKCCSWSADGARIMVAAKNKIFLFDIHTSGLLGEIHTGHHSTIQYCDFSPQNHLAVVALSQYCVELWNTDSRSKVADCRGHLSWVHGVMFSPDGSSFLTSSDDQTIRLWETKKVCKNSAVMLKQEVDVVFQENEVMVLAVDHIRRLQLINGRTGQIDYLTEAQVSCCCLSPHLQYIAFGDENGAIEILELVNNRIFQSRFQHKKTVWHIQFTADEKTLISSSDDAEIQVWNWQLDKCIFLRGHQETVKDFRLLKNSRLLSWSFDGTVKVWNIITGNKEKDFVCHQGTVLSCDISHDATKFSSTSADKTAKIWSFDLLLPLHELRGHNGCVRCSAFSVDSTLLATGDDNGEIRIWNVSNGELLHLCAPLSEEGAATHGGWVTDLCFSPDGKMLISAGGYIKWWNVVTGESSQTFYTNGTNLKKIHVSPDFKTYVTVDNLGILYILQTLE
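Assay system – apoptosome proteins · Medium – Hepes buffer, pH 7.5 · Also added – cytochrome c with DEVD-Rh110 · Timing – 30 min compound preincubation, 50 min activation, room temperature · Detection – Rh110 fluorescence, excitation 480 nm, emission 540 nm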
PAFAH1B3 FP inh: inhibitors of human PAFAH1B3; AID 492972; 340,000 tested, 0.28% active; recombinant PAFAH1B3, FP-rhodamine probe, fluorescence polarization; Q15102; inhibition, % at 3.39 µM;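 active = inhibition above the screen-wide average of all tested compounds plus 3 SD, cut at about 25% in these data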;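 note: 0% = enzyme with DMSO only and 100% = wells lacking PAFAH1B3 protein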
PAFAH2 inh: inhibitors of human PAFAH2. 340,000 tested, 0.99% active. inhibition, % at 3.39 µM. recombinant PAFAH2, FP-rhodamine activity probe, fluorescence polarization;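 active = inhibition above the mean over all tested compounds plus 3 SD, cut at about 30% in these data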;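 note: inhibitors block probe labeling of enzyme so polarization drops; 0% = enzyme with DMSO and 100% = wells lacking PAFAH2 protein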
PREPL inhibitor: inhibitors of human prolyl oligopeptidase-like enzyme PREPL | recombinant PREPL, fluorescence polarization activity-based probe | 320,000 tested, 0.68% active | Q4J6C6 | inhibition, % at 5.96 µM | AID 2751; in the data active = inhibition above about 43%;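 note: 0% = enzyme with DMSO and 100% = wells lacking enzyme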
PAFAH1B2 FP inh: inhibitors of human PAFAH1B2; 340,000 tested, 1.2% active; recombinant PAFAH1B2, FP-rhodamine activity probe, fluorescence polarization; inhibition, % at 3.39 µM; AID 492953; P68402;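 active = inhibition above the mean of all tested compounds plus 3 SD, cut at about 24% in these data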;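 note: 0% = enzyme with DMSO and 100% = wells lacking PAFAH1B2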
Apaf-1 inh conf: confirmation of Apaf-1 inhibitors; shares compounds with Apaf-1 inh; reconstituted apoptosome, caspase-3 DEVD-Rh110 fluorescence; inhibition, % at 20 µM; 1,800 tested, 25% active; AID 504614;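 active = mean inhibition of at least 40% at 20 µM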;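 note: plate controls were DMSO wells for no effect and DEVD-CHO caspase inhibitor control wells for full effect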
Rh110 quench: interferes with Rh110 fluorescence, flagging false Apaf-1 inhibitors | activation (fluorescence interference), % at 20 µM | shares compounds with Apaf-1 inh | AID 504615 | Rh110 fluorescence interference, quenched caspase reaction | 1,800 tested, under 10 active;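 active = signal rise of 40% or more at 20 µM, treated as a fluorescence artifact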
Fluor interf inh: Apaf-1 inhibitor counter-screen fluorescence artifact; shares compounds with Apaf-1 inh; AID 588538; IC50, µM; fluorescence interference counterscreen, Apaf-1 assay format; 460 tested, under 10 active; call rule not given here
The depositor's hits bear a star; . = no result shown. Only some compounds are listed: those with a hit (about 3.5% of all), similar ones and a draw of the others.

SMILES	pPAFAH FP inh	Apaf-1 inh	PAFAH1B3 FP inh	PAFAH2 inh	PREPL inhibitor	PAFAH1B2 FP inh	Apaf-1 inh conf	Rh110 quench	others
CCCCNC(=S)Nc1cccc(S(=O)(=O)NC2=NCCC2)c1	1.6	3.4	-0.1	3.7	13.0	-2.4	.	.
COC(=O)C1=C(C)N(Cc2ccccc2)C(=NCc2ccccc2)N[C@H]1c1cccc(F)c1	-2.3	41.2*	15.8	-3.2	-20.3	-1.2	17.6	9.6
CC1(C)CNc2cc(N)ccc2S1	13.8	50.0*	2.7	1.2	34.3	4.4	69.5*	7.6	Fluor interf inh=>100
COC(=O)c1c(NC(=O)c2ccc(OC(C)C)cc2)sc2c1CC(C)(C)NC2(C)C	-4.8	53.4*	6.3	-3.8	-1.6	-3.2	10.2	7.2
N#CCC(=O)Nc1ccccc1C(=O)O	-2.7	4.8	-2.5	3.6	-2.5	3.6	.	.
COCCSc1nnc(NC(=O)C(C)(C)C)s1	-3.2	-2.8	5.5	-4.5	-10.5	3.6	.	.
COc1ccc(CCN(C)CC(=O)Nc2c(C)cc(C)cc2C)cc1OC	7.3	3.2	1.2	5.0	-3.4	3.9	.	.
O=C1C(NS(=O)(=O)c2cccs2)=C(N2CCN(c3ccccc3)CC2)C(=O)c2ccccc21	3.5	41.2*	3.5	0.1	5.3	13.0	25.2	5.2
Cc1ccc(NC(=O)c2ccc(-n3cccn3)c([N+](=O)[O-])c2)cc1	0.8	-1.8	3.2	-1.4	4.7	-0.4	.	.
CCCCCCCCNC(C)C(O)c1ccc(SC(C)C)cc1 (centres undefined)	0.0	57.8*	2.1	-8.9	-10.8	-3.8	16.9	3.1
CC(=O)Nc1cccc(OCCCNC(=O)c2cccc3ccccc23)c1	0.1	3.0	.	.	-0.3	.	.	.
CC(COc1ccccc1)N1CCC(CO)(Cc2ccccc2)CC1 (centres undefined)	-1.2	-8.6	8.5	-3.6	-3.8	4.6	.	.
CC(NC(=O)C1CCN(C(=O)c2cccs2)CC1)c1ccc(S(N)(=O)=O)cc1 (centres undefined)	1.1	62.1*	-7.1	2.9	5.0	-2.8	34.8	11.5
CC1CCN(S(=O)(=O)c2ccc(NC(=O)CN3CCCC3)cc2)CC1	7.6	-0.2	3.7	-0.8	10.8	15.3	.	.
O=[N+]([O-])c1ccc(S(=O)(=O)Nc2nc(-c3ccccc3)cs2)cc1	9.0	1.8	-2.2	16.0	-4.7	1.0	.	.
COc1ccc(-c2sc3ccc(OC)cc3c2-c2ccc(OCCN3CCOCC3)cc2)cc1	3.4	29.5	3.3	-1.9	.	-0.6	.	.
CCN(Cc1ccccc1)S(=O)(=O)c1ccc(C(=O)N(CCCN(C)C)c2nc3cc(C)cc(C)c3s2)cc1	4.0	42.0*	3.1	5.8	10.6	0.1	20.1	5.6
Nc1cccc(Nc2ccccc2)c1	1.2	3.9	5.3	-1.7	20.6	5.2	.	.
CCN(c1ccccc1)S(=O)(=O)c1cccc(C(=O)NCCN2CCOCC2)c1	6.0	43.8*	-3.8	6.6	7.9	6.4	6.0	7.8
CC(=O)Nc1ccc(NC2=CC(=O)c3ccccc3C2=O)cc1	4.7	31.6	12.2	4.5	19.1	1.9	.	.
CCCCn1c(NC(=O)c2ccco2)c(S(=O)(=O)c2ccc(C)cc2)c2nc3ccccc3nc21	.	.	-5.4	3.7	.	0.8	.	.
CCCCn1c(NC(C)=O)c(C#N)c2nc3ccccc3nc21	8.5	84.5*	4.1	3.9	-0.8	4.6	26.1	3.0
CN(C)C(=O)c1c(NC(=O)c2ccccc2)sc2c1CCC2	6.0	-9.9	11.1	6.2	5.0	3.6	.	.
COCCn1c(SCCCC(=O)c2ccc(Br)cc2)nnc1-c1ccncc1	1.2	-2.0	10.0	9.6	10.9	2.7	.	.
O=C(NC(=S)Nc1ccc(CN2CCCCC2)cc1)c1cccc(OCc2ccccc2)c1	1.5	42.6*	3.1	-16.9	-26.9	1.4	17.1	17.3
SMILES	pPAFAH FP inh	Apaf-1 inh	PAFAH1B3 FP inh	PAFAH2 inh	PREPL inhibitor	PAFAH1B2 FP inh	Apaf-1 inh conf	Rh110 quench	others
CC(=O)N(C)C1=C(O)c2ccccc2C(=O)C1=O	2.1	40.4*	4.2	-1.8	1.6	0.4	16.5	13.9
Cc1nc(NC(=O)CSc2ccccc2N)sc1C	2.2	-1.0	.	.	11.1	.	.	.
O=c1[nH]c(C2CCCN(S(=O)(=O)c3ccccc3F)C2)nc2c1nnn2Cc1ccccc1Cl (centres undefined)	5.4	41.2*	7.8	6.6	-2.4	15.9	35.0	13.6
COC(=O)C1=C(C)N(Cc2ccccc2)C(=NCc2cccc(Cl)c2)N[C@H]1c1ccccc1	-3.0	56.0*	4.2	3.0	-24.0	5.8	15.8	12.4
Cc1ccc(S(=O)(=O)N2CCC(C(=O)OCC(=O)N(C)CC(=O)Nc3ccc(F)cc3)CC2)cc1C	11.7	51.6*	1.6	-6.3	16.4	6.0	19.0	-1.7
COc1ccccc1/C=C/C(=O)Nc1cccc(S(=O)(=O)NC2=NCCCCC2)c1	-3.9	11.4	-2.8	4.8	9.2	3.8	.	.
CCOc1ccccc1N1CCN(C(=O)C2c3ccccc3Oc3ccccc32)CC1	5.3	40.9*	6.6	1.6	22.1	2.4	40.2*	7.3	Fluor interf inh=>100

Compound activity deposited in PubChem BioAssay by several laboratories.
